Compound activity deposited in PubChem by several laboratories.
T cruzi inh: inhibitors of intracellular T. cruzi growth, primary screen, luminescence, NIH3T3 host cells; T. cruzi beta-gal in NIH3T3, 90 h; inhibition, % (no concentration beside the values); 300,000 tested, 1.4% active; AID 1885, 2009;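 active = mean inhibition across valid replicates above about 55%, limit read from the data; inconclusive = mean below that limit but half or more replicates reach it; inactive = mean below it, under half of replicates reach it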;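 also: signal also drops with host cell toxicity which is not excluded here; 0% = plate median of DMSO wells and 100% = zero luminescence signal; higher percent means less beta-gal luminescence so fewer parasites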
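Incubation – ≥90 h infection period, 3 h prior cell attachment · System – NIH/3T3 fibroblasts plus reporter T. cruzi · Doses – compound pinned at 50 nL/well, DMSO · Read-out basis – percent inhibition of parasite-derived β-gal signal · Signal – luminescent β-galactosidase signal after 60 min lysis · Also added – 5000 T. cruzi trypomastigotes/well · Medium – Low-serum DMEM with 2% FBS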
NLRP3 yeast inh: NALP3 inflammasome inhibitors in reconstituted yeast, primary screen, luminescence, uHTS; Yeast reconstituted NLRP3/ASC/caspase-1, beta-gal luminescence, 24 h; inhibition, % at 10 µM; 330,000 tested, 0.39% active; AID 2825, 2010;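 active = inhibition of 50% or more; inactive = inhibition below 50%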;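 also: plate controls were induced DMSO wells for no effect and uninduced yeast grown without galactose for full effect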
Calb FLC: C. albicans growth inhibition with fluconazole, primary screen, CaCi-2 strain, Alamar Blue fluorescence; C. albicans CaCi-2 + fluconazole, 48 h; growth inhibition, % (no concentration beside the values); 300,000 tested, 0.57% active; AID 1979, 2009;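 active = growth inhibition above about 58% in most replicates, limit read from the data, passing the limit was not always enough; inconclusive = exactly half the replicates above a set limit; inactive = most replicates below a set limit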;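 also: all wells also contain fluconazole at 8 µg/ml as a sub-toxic cotreatment; 0% = median of DMSO wells and 100% = median of geldanamycin control wells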
NALP1 yeast inh: NALP1 inflammasome inhibitors in reconstituted yeast, colorimetric, S. cerevisiae, triplicate retest; S. cerevisiae NALP1/ASC/caspase-1 growth, X-gal OD620, 72 h; inhibition, % at 10 µM; 280,000 tested, 0.61% active; in the data active = inhibition mostly above about 24%, no sharp cut-off; inactive = mostly below about 32%
PolyA inh: polyadenylation inhibitors in yeast reporter cells, primary screen, luminescence, S. cerevisiae; S. cerevisiae SKY197-pL101 polyadenylation reporter, beta-gal luminescence; efflux-impaired pdr1/pdr3 knockout yeast; score 100 = 6 SD above DMSO; AID 1875, 2009; 300,000 tested, 0.02% active; activity score, % at 12 µM;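 active = lowest replicate activity score at least 50, where 100 means six control SD above control mean; inconclusive = lowest score under 50 but half or more replicates reach 50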;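 also: yeast exposed to compound for 9 h at 30 °C; higher score means more reporter readthrough which indicates perturbed polyadenylation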
Lmaj promast: Leishmania major promastigote growth inhibition, primary screen; inhibition, % at 10 µM; Leishmania major promastigotes, resazurin fluorescence viability; 200,000 tested, 9% active; in the data active = inhibition above about 50%;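 also: promastigotes grown with compound for 44 hours at 28 °C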
* = called active by the depositor; ? = inconclusive; . = no result shown. Shown is part of a subset that was picked to be rich in hits.

SMILES | T cruzi inh | NLRP3 yeast inh | Calb FLC | NALP1 yeast inh | PolyA inh | Lmaj promast
O=C(O)CC(CNS(=O)(=O)c1cccc2nsnc12)c1ccccc1 (configuration not stated) | -7 | 13 | -13 | 25 | 9 | -6
S=C(Nc1ccc2c(c1)OCO2)NC1CCN(Cc2ccccc2)CC1 | 46 | 26 | -21 | 1 | -10 | 97*
CC(C)C(NC(=O)c1ccco1)C(=O)NCc1ccc(C(=O)O)cc1 (configuration not stated) | -8 | -7 | 1 | 0 | -20 | .
CN1CCN(c2nc(C#N)cc(-c3ccccc3)n2)CC1 | 19 | 4 | -28 | 24* | 13 | 14
O=C(c1ccccc1)C1CCN(C(=O)C2CCC(=O)N(Cc3ccccc3F)C2)CC1 (configuration not stated) | 8 | 8 | 2 | 9 | 3 | .
O=C1c2cccc3c([N+](=O)[O-])ccc(c23)C(=O)N1c1ccccn1 | 20 | 7 | 7 | 5 | -40 | 100*
CCOC(=O)CC(=O)NC(C)(C)CCCCC(C)(C)NC(=O)CC(=O)OCC | -4 | 11 | -10 | -1 | 11 | .
Cn1c(CN2CCCCC2)nc2cc(NC(=O)c3ccccc3)ccc21 | 4 | 21 | 37 | 0 | 0 | 15
Clc1ncnc2scc(C3COc4ccccc4O3)c12 (configuration not stated) | 10 | 16 | -8 | -31 | -13 | 71*
O=C1OCC(CO)(CO)N=C1NNc1ccccc1Cl | -5 | 13 | -25 | 18 | -13 | 5
O=C(CN1C2=NCCCN2c2ccccc21)c1ccc([N+](=O)[O-])cc1 | 59* | 13 | -8 | 14 | -10 | 1
C/C(=N\Nc1ccc([N+](=O)[O-])cc1)c1ccc(O)cc1 | -12 | -5 | 113* | -1 | -68 | 22
O=C(Nc1cccc(-c2cn3c(n2)SCC3)c1)c1ccc(Br)o1 | . | 1 | 121* | 2 | . | 32
CCN(CC(=O)Nc1ccc(NC(C)=O)cc1)C(=O)/C=C/c1c(C)nn(-c2ccc(F)cc2)c1Cl | . | 11 | . | . | . | .
Cc1cc(C)n(CC(O)Cn2c3ccc(Cl)cc3c3cc(Cl)ccc32)c(=O)n1 (configuration not stated) | -12 | 8 | 10 | 19 | 3 | 17
O=C(NCc1ccc(Cl)cc1)c1cccc(NC(=O)c2ccccc2)c1 | -1 | 13 | -10 | 31 | -1 | 55*
O=Nc1c(O)n(Cc2ccccc2)c2ccccc12 | 1 | -1 | -19 | -6 | 3 | .
Cc1cc2nc(-c3ccc(SCC(=O)N4CCN(C(=O)c5ccco5)CC4)nc3)[nH]c2cc1C | -8 | 10 | -9 | -24 | 10 | 17
Cc1ccccc1-c1cc(C(=O)NCc2ccc3c(c2)OCO3)n(CC2CC(c3cccnc3)=NO2)n1 (configuration not stated) | . | 20 | . | . | . | .
COc1ccc(Br)cc1C(=O)Nc1ccccc1N1CCCC1 | 23 | 18 | 7 | . | -13 | .
CCN1C(=O)[C@@H]2[C@@H](c3ccc(-c4cccc(Cl)c4)c(OC)c3)N3CCCC[C@@]3(C(=O)OC)[C@@H]2C1=O | 48 | 13 | 8 | . | ? | .
COc1ccccc1NC(=O)C(=O)Nc1ccc2c(c1)N(C(=O)C1CC1)CCC2 | -1 | -3 | -10 | . | -6 | .
NC(N)=N/N=C/c1ccc(OCc2ccccc2Cl)cc1 | 69* | 27 | -4 | 28* | 0 | 101*
Cc1sc(NC(=O)c2ccco2)nc1-c1ccc2c(c1)CC(C)N2C(=O)C1CC1 (configuration not stated) | -26 | -6 | 6 | 18 | -13 | 86*
Cc1ccc(-n2c(Cl)c(Cl)nc(Cl)c2=O)cc1 | . | . | . | 124* | . | 17
COc1cc(/C=N\n2nnnc2N)ccc1OCc1ccc(F)cc1 | -9 | 12 | -29 | 8 | -3 | -3
